In ChEMBL document CHEMBL3616436, “Synthesis, cytotoxicity and antimicrobial activity of thiourea derivatives incorporating 3-(trifluoromethyl)phenyl moiety” (Eur J Med Chem, 2015):
Values after ≈ are worked out from the molar mass of the structure shown. Active and inactive are the calls of the source. The rule behind the calls is not given here.

Experiments:
Bacillus subtilis = experiment: Antimicrobial activity against Bacillus subtilis ATCC 6633 at 400 ug after 18 hrs by disc-diffusion method; type: functional; details: ATCC 6633, 18 h, read-out: IZ
How it was run: (§1)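 Disc diffusion on Mueller-Hinton II agar per CLSI; 9 mm paper discs loaded with 400 µg compound from DMSO solution, dried, placed on agar; growth inhibition zone diameter read after 18 h at 35°C.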

[1] = test system: Staphylococcus epidermidis; experiment: Antimicrobial activity against Staphylococcus epidermidis ATCC 12228 after 18 hrs by twofold serial microdilution method; type: functional; details: ATCC 12228, 18 h
Staphylococcus aureus [2] = experiment: Antimicrobial activity against Staphylococcus aureus ATCC 25923 after 18 hrs by twofold serial microdilution method; type: functional; details: ATCC 25923, 18 h
[3] = Cytotoxicity against BHK cells assessed as cell viability after 48 to 96 hrs by MTT assay; type: cell-based, Mesocricetus auratus; details: hamster
[4] = Cytotoxicity against African green monkey Vero 76 cells assessed as cell viability after 48 to 96 hrs by crystal violet staining; type: cell-based; details: chlorocebus sabaeus
Staphylococcus aureus [5] = experiment: Antimicrobial activity against Staphylococcus aureus NCTC 4163 after 18 hrs by twofold serial microdilution method; type: functional; details: NCTC 4163, 18 h
Bacillus cereus = experiment: Antimicrobial activity against Bacillus cereus ATCC 11778 at 400 ug after 18 hrs by disc-diffusion method; type: functional; details: ATCC 11778, 18 h, read-out: IZ; how it was run: as §1
[6] = Antiviral activity against Bovine viral diarrhea virus 1-NADL ATCC VR-534 infected in MDBK cells assessed as protection against virus-induced cytopathogenicity after 3 to 4 days by MTT assay; type: functional, cell-based; details: Bovine viral diarrhea virus isolates and strains, ATCC VR-534, MDBK
How it was run: (§2)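 Cells seeded in 96-well plates (BHK 5x10^4, MDBK 3x10^4 cells/well), grown overnight to confluence, infected at m.o.i. 0.01 (BHK for Reo-1, MDBK for BVDV); serial compound dilutions in maintenance medium with 0.5% inactivated FBS added after 1 h; viability by MTT after 3–4 days at 37°C; EC50 for 50% protection by linear regression.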

Staphylococcus aureus [7] = experiment: Antimicrobial activity against Staphylococcus aureus ATCC 29213 at 400 ug after 18 hrs by disc-diffusion method; type: functional; details: ATCC 29213, 18 h, read-out: IZ; how it was run: as §1
[8] = test system: Mammalian orthoreovirus 1; experiment: Antiviral activity against Reovirus type-1 ATCC VR-214 infected in BHK cells assessed as protection against virus-induced cytopathogenicity after 3 to 4 days by MTT assay; type: functional, cell-based; details: Mammalian orthoreovirus 1, ATCC VR-214, BHK; how it was run: as §2
Micrococcus luteus [9] = experiment: Antimicrobial activity against Micrococcus luteus ATCC 9341 at 400 ug after 18 hrs by disc-diffusion method; type: functional; details: ATCC 9341, 18 h, read-out: IZ; how it was run: as §1
Poliovirus 1 = experiment: Antiviral activity against Poliovirus type 1 ATCC VR-1562 infected in African green monkey Vero 76 cells assessed as reduction of virus-plaque formation after 2 days by crystal violet staining; type: functional, organism-based; details: Enterovirus C, ATCC VR-1562, Vero, 48 h
Staphylococcus aureus [10] = experiment: Antimicrobial activity against Staphylococcus aureus ATCC 6538 after 18 hrs by twofold serial microdilution method; type: functional; details: ATCC 6538, 18 h
Yellow fever virus = experiment: Antiviral activity against Yellow fever virus 17D infected in BHK cells assessed as protection against virus-induced cytopathogenicity after 3 to 4 days by MTT assay; type: functional, cell-based
Staphylococcus aureus [11] = experiment: Antimicrobial activity against Staphylococcus aureus ATCC 25923 at 400 ug after 18 hrs by disc-diffusion method; type: functional; details: ATCC 25923, 18 h, read-out: IZ; how it was run: as §1
Micrococcus luteus [12] = experiment: Antimicrobial activity against Micrococcus luteus ATCC 10240 at 400 ug after 18 hrs by disc-diffusion method; type: functional; details: ATCC 10240, 18 h, read-out: IZ; how it was run: as §1
[13] = test system: Human immunodeficiency virus 1; experiment: Antiviral activity against HIV1 3B infected in human MT4 cells assessed as protection against virus-induced cytopathogenicity by MTT assay; type: functional, organism-based; details: Human immunodeficiency virus 1, 3B
Staphylococcus aureus [14] = experiment: Antimicrobial activity against Staphylococcus aureus ATCC 29213 after 18 hrs by twofold serial microdilution method; type: functional; details: ATCC 29213, 18 h
[15] = test system: Staphylococcus epidermidis; experiment: Antimicrobial activity against Staphylococcus epidermidis ATCC 12228 at 400 ug after 18 hrs by disc-diffusion method; type: functional; details: ATCC 12228, 18 h, read-out: IZ; how it was run: as §1
Proteus vulgaris = experiment: Antimicrobial activity against Proteus vulgaris NCTC 4635 at 400 ug after 18 hrs by disc-diffusion method; type: functional; how it was run: as §1
[16] = test system: Staphylococcus epidermidis; experiment: Antimicrobial activity against Staphylococcus epidermidis ATCC 35984 at 400 ug after 18 hrs by disc-diffusion method; type: functional; details: ATCC 35984, 18 h, read-out: IZ; how it was run: as §1
[17] = Cytotoxicity against human MT4 cells; type: cell-based
[18] = test system: Vesicular stomatitis virus; experiment: Antiviral activity against Vesicular stomatitis virus ATCC VR 1540 infected in African green monkey Vero 76 cells assessed as reduction of virus-plaque formation after 2 days by crystal violet staining; type: functional, organism-based; details: ATCC VR 1540, Vero, 48 h
Staphylococcus aureus [19] = experiment: Antimicrobial activity against Staphylococcus aureus NCTC 4163 at 400 ug after 18 hrs by disc-diffusion method; type: functional; details: NCTC 4163, 18 h, read-out: IZ; how it was run: as §1
Vaccinia virus = experiment: Antiviral activity against Human Vaccinia virus ATCC VR-1549 infected in African green monkey Vero 76 cells assessed as reduction of virus-plaque formation after 3 days by crystal violet staining; type: functional, organism-based; details: Orthopoxvirus vaccinia, ATCC VR-1549, Vero, 72 h
Enterococcus faecalis = experiment: Antimicrobial activity against Enterococcus faecalis ATCC 29212 at 400 ug after 18 hrs by disc-diffusion method; type: functional; details: ATCC 29212, 18 h, read-out: IZ; how it was run: as §1
[20] = test system: Mycobacterium tuberculosis; experiment: Antimycobacterial activity against Mycobacterium tuberculosis H37Rv ATCC 25618; type: functional
How it was run: (§3)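 Classical test-tube successive-dilution method in Youmans' modification of Proskauer and Beck liquid medium with 10% bovine serum. Inoculum came from 14-day cultures. DMSO stock was 10 mg/mL, diluted geometrically in medium. Tubes were incubated at 37 °C. Concentrations tested were 3.1, 6.2, 12.5, 25, 50 and 100 µg/ml. MIC is the minimum concentration inhibiting growth relative to compound-free tubes.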

Human alphaherpesvirus 1 = experiment: Antiviral activity against Human herpesvirus 1 KOS ATCC VR-1493 infected in African green monkey Vero 76 cells assessed as reduction of virus-plaque formation after 3 days by crystal violet staining; type: functional, organism-based; details: Human alphaherpesvirus 1, KOS ATCC VR1493, Vero, 72 h
How it was run: (§4)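 Plaque reduction: Vero-76 at 2x10^5 cells/well grown to confluent monolayers, infected 2 h at 50–100 PFU/well; after removing unadsorbed virus, overlay of D-MEM, 1% inactivated FBS, 0.75% methylcellulose with or without serial compound dilutions; 3 days at 37°C, fixed and stained with crystal violet in 50% ethanol, plaques counted; EC50 by linear regression.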

[21] = test system: Staphylococcus epidermidis; experiment: Antimicrobial activity against Staphylococcus epidermidis ATCC 35984 after 18 hrs by twofold serial microdilution method; type: functional; details: ATCC 35984, 18 h
[22] = Cytotoxicity against bovine MDBK cells assessed as cell viability after 48 to 96 hrs by MTT assay; type: cell-based, Bos taurus; details: cattle
[23] = test system: Mycobacterium tuberculosis; experiment: Antimycobacterial activity against drug-sensitive Mycobacterium tuberculosis Spec. 192; type: functional; how it was run: as §3
Staphylococcus aureus [24] = experiment: Antimicrobial activity against Staphylococcus aureus ATCC 6538 at 400 ug after 18 hrs by disc-diffusion method; type: functional; details: ATCC 6538, 18 h, read-out: IZ; how it was run: as §1
Enterococcus hirae = experiment: Antimicrobial activity against Enterococcus hirae ATCC 10541 at 400 ug after 18 hrs by disc-diffusion method; type: functional; how it was run: as §1
Coxsackievirus B5 = experiment: Antiviral activity against Human coxsackievirus B5 ATCC VR-29 infected in African green monkey Vero 76 cells assessed as reduction of virus-plaque formation after 3 days by crystal violet staining; type: functional, organism-based; details: Enterovirus B, ATCC VR-29, Vero, 72 h; how it was run: as §4

SMILES	zone of inhibition at 400 µg/disc (Bacillus subtilis)	MIC [1]	MIC (Staphylococcus aureus [2])	CC50 [3]	CC50 [4]	MIC (Staphylococcus aureus [5])	zone of inhibition at 400 µg/disc (Bacillus cereus)	EC50 [6]	zone of inhibition at 400 µg/disc (Staphylococcus aureus [7])	EC50 [8]	zone of inhibition at 400 µg/disc (Micrococcus luteus [9])	EC50 (Poliovirus 1)	MIC (Staphylococcus aureus [10])	EC50 (Yellow fever virus)	zone of inhibition at 400 µg/disc (Staphylococcus aureus [11])	zone of inhibition at 400 µg/disc (Micrococcus luteus [12])	EC50 [13]	MIC (Staphylococcus aureus [14])	zone of inhibition at 400 µg/disc [15]	zone of inhibition at 400 µg/disc [16]	further results
COC(=O)c1ccccc1NC(=S)Nc1cccc(C(F)(F)F)c1	20 mm	64 µg/mL (≈ 181 µM)	32 µg/mL (≈ 90.3 µM)	> 100 µM	> 100 µM	32 µg/mL (≈ 90.3 µM)	19 mm	> 100 µM	23 mm	> 100 µM	25 mm	> 100 µM	32 µg/mL (≈ 90.3 µM)	> 100 µM	24 mm	24 mm	> 100 µM	32 µg/mL (≈ 90.3 µM)	26 mm	24 mm	inhibition zone (IZ) (Proteus vulgaris): inactive; CC50 [17]: > 100 µM; EC50 [18]: > 100 µM; zone of inhibition at 400 µg/disc (Staphylococcus aureus [19]): 25 mm; EC50 (Vaccinia virus): > 100 µM; zone of inhibition at 400 µg/disc (Enterococcus faecalis): 14 mm; MIC [20]: > 100 µg/mL; EC50 (Human alphaherpesvirus 1): > 100 µM; MIC [21]: 64 µg/mL (≈ 181 µM); CC50 [22]: > 100 µM; MIC [23]: > 100 µg/mL; zone of inhibition at 400 µg/disc (Staphylococcus aureus [24]): 25 mm; zone of inhibition at 400 µg/disc (Enterococcus hirae; ATCC 10541, 18 h, read-out: IZ): 11 mm; EC50 (Coxsackievirus B5): > 100 µM
Fc1ccccc1NC(=S)Nc1cccc(C(F)(F)F)c1	20 mm	16 µg/mL (≈ 50.9 µM)	16 µg/mL (≈ 50.9 µM)	54 µM	64 µM	16 µg/mL (≈ 50.9 µM)	18 mm	> 100 µM	19 mm	> 54 µM	21 mm	> 64 µM	16 µg/mL (≈ 50.9 µM)	> 54 µM	19 mm	23 mm	> 47 µM	16 µg/mL (≈ 50.9 µM)	20 mm	20 mm	zone of inhibition at 400 µg/disc (Proteus vulgaris; NCTC 4635, 18 h, read-out: IZ): 11 mm; CC50 [17]: 47 µM; EC50 [18]: > 64 µM; zone of inhibition at 400 µg/disc (Staphylococcus aureus [19]): 18 mm; EC50 (Vaccinia virus): > 64 µM; zone of inhibition at 400 µg/disc (Enterococcus faecalis): 13 mm; MIC [20]: 100 µg/mL (≈ 318 µM); EC50 (Human alphaherpesvirus 1): > 64 µM; MIC [21]: 32 µg/mL (≈ 102 µM); CC50 [22]: > 100 µM; MIC [23]: 100 µg/mL (≈ 318 µM); zone of inhibition at 400 µg/disc (Staphylococcus aureus [24]): 21 mm; inhibition zone (IZ) (Enterococcus hirae): inactive; EC50 (Coxsackievirus B5): > 64 µM
CSCCCNC(=S)Nc1cccc(C(F)(F)F)c1	18 mm	32 µg/mL (≈ 104 µM)	32 µg/mL (≈ 104 µM)	> 100 µM	> 100 µM	32 µg/mL (≈ 104 µM)	19 mm	> 100 µM	18 mm	> 100 µM	20 mm	> 100 µM	32 µg/mL (≈ 104 µM)	> 100 µM	18 mm	16 mm	> 43 µM	32 µg/mL (≈ 104 µM)	20 mm	16 mm	inhibition zone (IZ) (Proteus vulgaris): inactive; CC50 [17]: 43 µM; EC50 [18]: > 100 µM; zone of inhibition at 400 µg/disc (Staphylococcus aureus [19]): 19 mm; EC50 (Vaccinia virus): > 100 µM; zone of inhibition at 400 µg/disc (Enterococcus faecalis): 13 mm; MIC [20]: 50 µg/mL (≈ 162 µM); EC50 (Human alphaherpesvirus 1): > 100 µM; MIC [21]: 64 µg/mL (≈ 208 µM); CC50 [22]: > 100 µM; MIC [23]: 100 µg/mL (≈ 324 µM); zone of inhibition at 400 µg/disc (Staphylococcus aureus [24]): 18 mm; inhibition zone (IZ) (Enterococcus hirae): inactive; EC50 (Coxsackievirus B5): > 100 µM
